Bioassay records from PubChem BioAssay.
GPR7 antag: blocks human GPR7 receptor signaling. P48145. 290,000 tested, 1.1% active. GPR7-expressing cells, fluorescence antagonist assay. inhibition, % at 4.4 µM. AID 1861; in the data active means inhibition above about 16%, passing the limit was not always enough;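 further: cells stimulated with the agonist NPW; 0% = agonist with vehicle and 100% = vehicle without agonist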
Target sequence (P48145 whole entry, looked up): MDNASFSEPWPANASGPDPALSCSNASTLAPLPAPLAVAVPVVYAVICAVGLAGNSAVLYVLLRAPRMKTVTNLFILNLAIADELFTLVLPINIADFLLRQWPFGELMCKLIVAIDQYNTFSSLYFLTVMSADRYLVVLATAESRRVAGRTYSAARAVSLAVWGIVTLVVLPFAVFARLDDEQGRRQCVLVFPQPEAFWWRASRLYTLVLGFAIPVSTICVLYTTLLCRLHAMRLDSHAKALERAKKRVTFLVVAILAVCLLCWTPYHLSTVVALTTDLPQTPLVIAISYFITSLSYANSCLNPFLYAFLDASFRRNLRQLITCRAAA
OX1R antag-1: blocks the human orexin 1 receptor; O43613; CHO/OX1R cells, Fluo-8 calcium fluorescence, orexin A; inhibition, % at 5 µM; 330,000 tested, 0.43% active; AID 434989;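 active means inhibition above its plate's threshold, mean inhibition of all tested compounds on the plate plus 3 SD, cut at about 37% in these data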;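 further: 0% = orexin A challenge wells and 100% = SB-334867-A antagonist wells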
OX1R antag-2: blocks the human orexin 1 receptor. OX1R-expressing cells, FRET antagonist read-out. inhibition, % at 6.6 µM. 330,000 tested, 1.8% active. AID 485270; in the data active means inhibition mostly above about 38%, no sharp cut-off; inactive means mostly below about 40%;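 further: 0% = agonist challenge alone and 100% = reference antagonist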
CHO parental Ca: signal in parental CHO cells, OX1R antagonist counter-screen. parental CHO-K1, ATP-induced calcium, Fluo-8 fluorescence. inhibition, % at 5.6 µM. 330,000 tested, 0.63% active;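 active means inhibition above that plate's mean sample inhibition plus 3 SD, cut at about 26% in these data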;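 further: 0% = ATP-challenged DMSO wells and 100% = DMSO wells without ATP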
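material = parental CHO cells | also added = ATP as calcium-mobilizing challenge | dosing = single point at 5.6 µM | detection = intracellular calcium via Fluo-8 no-wash fluorescent dye | read-out = % inhibition | benchmarks = low control ATP plus DMSO, high control DMSO only | repeats = one well per compound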
TAAR1 ag: human TAAR1 agonism. 360,000 tested, 0.99% active. activation, % at 3 µM. AID 624467. Q96RJ0. CHO RD-HGA16 TAAR1, Fluo-8 calcium fluorescence; vehicle wells 0%, saturating PEA agonist 100%;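 active means activation above the mean activation of all test compounds in the run plus 3 SD, cut at about 38% in these data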
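System: CHO-derived RD-HGA16 cells with stable Gα16 and human TAAR1 / Times: 17-24 h plating, Fluo-8 75 min 37 °C, 30 min RT / Technique: calcium-sensitive Fluo-8 signal, excitation 470-495, emission 515-575 nm / Measure: % activation relative to PEA EC100 response / Benchmarks: DMSO and PEA EC100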
TAAR1 antagonist: human TAAR1 antagonism; CHO RD-HGA16 TAAR1, Fluo-8 calcium fluorescence, antagonist; 360,000 tested, 1.5% active; inhibition, % at 3 µM; Q96RJ0; AID 624466;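 active means inhibition above a per-plate cutoff, the mean inhibition of test compounds on that plate plus 3 SD, cut at about 49% in these data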;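 further: 0% = DMSO plus EC80 beta-PEA response and 100% = DMSO alone without agonist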
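Test system: hTAAR1-expressing CHO RD-HGA16 cells, Gα16-coupled; Probe or stimulus: EC80 β-phenethylamine stimulus; Compound dosing: single nominal final test compound concentration of 3 µM; Timing: 140 s kinetic read after compound, 140 s after agonist; Signal: Fluo-8 calcium-sensitive fluorescence; Measure: % inhibition of agonist calcium response; Controls: DMSO and EC80 PEA controls.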
The depositor's hits bear a star. Rows were chosen to be rich in hits. Some 4.6% of all compounds tested hit in one or more screens of this group.

COc1ccc(S(=O)(=O)N2CCN(CC(=O)NC(Cc3ccccc3)C(C)=O)CC2)cc1 (centres undefined) was read as OX1R antag-1 -13, OX1R antag-2 8, CHO parental Ca -2, TAAR1 ag 8 and TAAR1 antagonist 10.
Screening COc1ccccc1CCNC(=O)c1cc(-c2ccccn2)nc2ccccc12 returned TAAR1 ag 8 and TAAR1 antagonist 52*.
Screening O=C(c1ccc(-c2ccc(Cl)cc2)o1)N1CCN(c2ccc([N+](=O)[O-])cc2Cl)CC1 returned GPR7 antag -4, OX1R antag-1 6, OX1R antag-2 17, CHO parental Ca 37*, TAAR1 ag 6 and TAAR1 antagonist -6.
Screening Oc1ccc(Cl)cc1C=Nc1ccc2c3c(cccc13)CC2 returned GPR7 antag 4, OX1R antag-1 62*, OX1R antag-2 13, CHO parental Ca 59*, TAAR1 ag 3 and TAAR1 antagonist -9.
For Cc1nn(S(=O)(=O)c2cccs2)c(C)c1Sc1ccc([N+](=O)[O-])cc1 the results were GPR7 antag 5, OX1R antag-1 21, OX1R antag-2 56, CHO parental Ca 41*, TAAR1 ag 1 and TAAR1 antagonist 45.
Cc1ccc(NC(=O)CN(C)C(=O)c2ccc(NS(=O)(=O)c3ccc4[nH]c(=O)[nH]c4c3)cc2)cc1 was read as OX1R antag-1 18, OX1R antag-2 3, CHO parental Ca -14, TAAR1 ag 11 and TAAR1 antagonist 5.
CC(=O)OC[C@@H]1CN(Cc2cccc(C(F)(F)F)c2)C[C@H](n2cnc3c(N4CCOCC4)ncnc32)O1 was read as TAAR1 ag -1 and TAAR1 antagonist -14.
`COC(=O)Cn1c(=NC(=O)c2cc(-c3cccs3)nc3ccccc23)sc2cc(S(N)(=O)=O)ccc21` gave GPR7 antag 13, OX1R antag-1 20, OX1R antag-2 12, CHO parental Ca 36*, TAAR1 ag 4 and TAAR1 antagonist 30.
`CC(C)C(NC(=O)OCc1ccccc1)C(=O)N1CCOCCOCCOCC1` (centres undefined) gave GPR7 antag -5, OX1R antag-1 -5, OX1R antag-2 4, CHO parental Ca -2, TAAR1 ag 8 and TAAR1 antagonist -2.
Screening COc1c(OC(C)=O)ccc(/C=C/c2ccc3ccccc3n2)c1[N+](=O)[O-] returned GPR7 antag 5, OX1R antag-1 2, OX1R antag-2 42*, CHO parental Ca -7, TAAR1 ag 9 and TAAR1 antagonist 17.
`O=C(CCCc1c[nH]c2ccccc12)NCCc1c[nH]c2ccccc12` gave GPR7 antag 8, OX1R antag-1 19, OX1R antag-2 49*, CHO parental Ca 1, TAAR1 ag 6 and TAAR1 antagonist 19.
Cc1ccc(NC(=O)c2oc3ccc(S(=O)(=O)N4CCOCC4)cc3c2C)c(C)c1 was read as GPR7 antag -8, OX1R antag-1 -10, OX1R antag-2 23, CHO parental Ca -2, TAAR1 ag 10 and TAAR1 antagonist 37.
`O=C(Nc1cccc(NC(=O)c2nccc3ccccc23)c1)c1ccco1` gave OX1R antag-1 -26, OX1R antag-2 54*, CHO parental Ca -1, TAAR1 ag 21 and TAAR1 antagonist 28.
Screening O=C(CSc1nc2ccccc2s1)N1c2ccccc2Sc2ccc(Cl)cc21 returned GPR7 antag 1, OX1R antag-1 -4, OX1R antag-2 45*, CHO parental Ca 5, TAAR1 ag 3 and TAAR1 antagonist 1.
For Cc1sc2nc(CSC(C)C(=O)Nc3ccc(Cl)cn3)[nH]c(=O)c2c1C (centres undefined) the results were OX1R antag-1 -8, OX1R antag-2 13, CHO parental Ca -6, TAAR1 ag 3 and TAAR1 antagonist 13.
For O=C1c2cccc3c(N4CCCCC4)ccc(c23)C(=O)N1c1ccc(Cl)cn1 the results were GPR7 antag -3.
`Cc1ccccc1C(=O)Nc1ccc(C(=O)N/N=C/c2ccc(O)c(Br)c2)cc1` gave GPR7 antag 8, OX1R antag-1 -9, OX1R antag-2 16, CHO parental Ca -21, TAAR1 ag 10 and TAAR1 antagonist 52*.
Screening COc1ccccc1N1CCN(c2ccc3c(c2)S(=O)(=O)c2cccc(C(=O)NCc4ccc(F)cc4)c2C3=O)CC1 returned TAAR1 ag 8 and TAAR1 antagonist 57*.
